{"data": "Assay results of several laboratories", "target": "Serine/threonine-protein kinase mTOR (MTOR, Homo sapiens, UniProt P42345)"}
{"SMILES": "CCCCN(CCCC)C(=O)CN1C[C@@H](c2cc(OC)c3c(c2)OCO3)[C@H](C(=O)O)[C@H]1CC(C)(C)CCC", "read-out": "cell-free assay", "method": "competition with immobilised ligand", "tested at": "1 µM", "endpoint": "remaining binding", "result": "100%"}
{"SMILES": "CNCc1ccc(-c2cc(-c3nc(-c4ccc(S(=O)(=O)C(C)C)cc4)cnc3N)on2)cc1", "read-out": "enzyme activity", "mode": "inhibitor", "tested at": "0.4 µM", "endpoint": "inhibition", "result": "0%"}
{"SMILES": "Cn1cc(Cl)c2c(Oc3c(F)cc(Nc4cc(Cl)nc(N)n4)cc3F)ccnc21", "read-out": "cell-free assay", "method": "competition with immobilised ligand", "tested at": "0.1 µM", "endpoint": "remaining binding", "result": "85%"}
{"SMILES": "CN1CC(Oc2cnc(C#N)cc2-c2ccn3nc(NC(=O)C4CC4)cc3c2)C1", "read-out": "enzyme activity", "mode": "inhibitor", "tested at": "1 µM", "endpoint": "inhibition", "result": "1%"}
{"SMILES": "CC(C)CCn1c(SCC(=O)Nc2ccccc2C(F)(F)F)nc2nccnc2c1=O", "read-out": "enzyme activity", "mode": "inhibitor", "tested at": "10 µM", "endpoint": "inhibition", "result": "< 20%"}
{"SMILES": "COc1cc(Cl)c(C(=O)N[C@@H](CN[C@H]2CC[C@@H](N)CC2)Cc2ccc(C#N)cc2)cc1-c1ccc(CN[C@H](C)c2ccc(C)cc2)o1", "read-out": "enzyme activity", "mode": "inhibitor", "tested at": "1 µM", "endpoint": "remaining activity", "result": "98%"}
{"SMILES": "C[C@@H](c1cccc(C#N)c1)n1cc(Cl)cc(C(N)=O)c1=N", "read-out": "cell-free assay", "method": "competition with immobilised ligand", "tested at": "1 µM", "endpoint": "remaining binding", "result": "96%"}
{"SMILES": "CC(C)c1ccc(NC(=O)c2cccs2)c(-c2nc3ccccc3[nH]c2=O)c1", "read-out": "enzyme activity", "mode": "inhibitor", "tested at": "1 µM", "endpoint": "activity vs control", "result": "85%"}
{"SMILES": "Cc1cc(NC(=O)c2cccc3cc(-c4cccc5[nH]nc(N)c45)ccc23)ccc1F", "read-out": "enzyme activity", "mode": "inhibitor", "tested at": "0.1 µM", "endpoint": "activity vs control", "result": "92%"}
{"SMILES": "COc1cc2ncnc(Nc3ccc(Oc4ccccc4)cc3C)c2cc1OC", "read-out": "enzyme activity", "mode": "inhibitor", "tested at": "1 µM", "endpoint": "inhibition", "result": "1%"}
{"SMILES": "CC(C)(C)c1nc2c(s1)c1nc(N)ncc1c1ccc(NS(=O)(=O)c3c(F)cccc3F)c(F)c12", "read-out": "enzyme activity", "mode": "inhibitor", "method": "radiometric", "tested at": "1 µM", "endpoint": "remaining activity", "result": "103%"}
{"SMILES": "CN([C@@H]1CCc2c(CC(=O)O)c3ccccc3n2C1)S(=O)(=O)c1ccc(F)cc1", "read-out": "cell-free assay", "method": "competition with immobilised ligand", "tested at": "1 µM", "endpoint": "remaining binding", "result": "100%"}
{"SMILES": "O=C(CSc1nc2nccnc2c(=O)n1CCc1ccccc1)Nc1nccs1", "read-out": "enzyme activity", "mode": "inhibitor", "tested at": "10 µM", "endpoint": "inhibition", "result": "4%"}
{"SMILES": "CCc1ccccc1C(=O)Nc1n[nH]c2c(C)c(F)c(C3C(C#N)=C(C)N(C)C(C)=C3C#N)cc12", "read-out": "cell-free assay", "method": "competition with immobilised ligand", "tested at": "1 µM", "endpoint": "remaining binding", "result": "100%"}
{"SMILES": "CCN(CC)c1ccc(C2=NNC(=O)CC2C)cc1[N+](=O)[O-] (centres unmarked)", "read-out": "enzyme activity", "mode": "inhibitor", "tested at": "10 µM", "endpoint": "remaining activity", "result": "110%"}
{"SMILES": "CN(c1nccc(-c2cnn3ncccc23)n1)C1CC1", "read-out": "cell-free assay", "tested at": "1 µM", "endpoint": "remaining signal", "result": "100%"}
{"SMILES": "Cc1ccc(NC(=O)c2ccc(C)c(C(F)(F)F)c2)cc1C#Cc1nn(C2CCC(O)CC2)c2ncnc(N)c12 (centres unmarked)", "read-out": "cell-free assay", "mode": "inhibitor", "tested at": "10 µM", "endpoint": "remaining signal", "result": "101%"}
